Measured values published in ChEMBL document CHEMBL4152210, “Design, synthesis, anti-lung cancer activity, and chemosensitization of tumor-selective MCACs based on ROS-mediated JNK pathway activation and NF-κB pathway inhibition” (Eur J Med Chem, 2018).

Key:
NCI-H460 = assay: Cytotoxicity against human H460 cells assessed as reduction in cell viability after 72 hrs by MTT assay; type: functional, cell-based; conditions: NCI-H460, 72 h
Procedure, shortened: (§1)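 Cells in RPMI 1640 with 10% heat-inactivated FBS and penicillin/streptomycin at 37 °C, 5% CO2. Seeded at 4000 per well, adhered overnight, then exposed to graded compound concentrations in triplicate wells for 72 h. MTT (5 mg/mL stock) added for 4 h, dissolved in DMSO, A490 read. IC50 is the concentration reducing viability by 50% versus untreated control.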

A549 [1] = assay: Cytotoxicity against human A549 cells assessed as reduction in cell viability after 72 hrs by MTT assay; type: functional, cell-based; conditions: A549, 72 h; procedure, shortened: as §1
NCI-H1650 = assay: Cytotoxicity against human NCI-H1650 cells assessed as reduction in cell viability after 72 hrs by MTT assay; type: functional, cell-based; conditions: NCI-H1650, 72 h; procedure, shortened: as §1
NCI-H1975 = assay: Cytotoxicity against human NCI-H1975 cells assessed as reduction in cell viability after 72 hrs by MTT assay; type: functional, cell-based; conditions: NCI-H1975, 72 h; procedure, shortened: as §1
L02 = assay: Cytotoxicity against human HL7702 cells assessed as reduction in cell viability after 72 hrs by MTT assay; type: cell-based; conditions: L02, 72 h; procedure, shortened: as §1
[2] = Selectivity index, ratio of IC50 for human HL7702 cells to IC50 for human H460 cells; type: toxicity
Procedure, shortened: (§2)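 Selectivity index taken as the logarithm of the ratio of the HL7702 IC50 to the cancer-line IC50. […] Not calculated when an IC50 was lacking.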

[3] = Selectivity index, ratio of IC50 for human HL7702 cells to IC50 for human A549 cells; type: toxicity; procedure, shortened: as §2
[4] = Selectivity index, ratio of IC50 for human HL7702 cells to IC50 for human NCI-H1650 cells; type: toxicity; procedure, shortened: as §2
[5] = Selectivity index, ratio of IC50 for human HL7702 cells to IC50 for human NCI-H1975 cells; type: toxicity; procedure, shortened: as §2
A549 [6] = assay: Anticlonogenic activity against human A549 cells assessed as inhibition of clonogenic growth at 3 uM incubated for 2 days followed by replacement of growth media and measured after 8 days by crystal violet staining-based assay relative to control; type: functional
Procedure, shortened: (§3)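 A549 cells grown in 1640 medium with 10% heat-inactivated FBS at 37 °C, 5% CO2. Seeded at 1000 cells per well, then exposed to drug or left untreated. Medium, with or without drug, replaced after 2 days. 8 days later colonies fixed with 1% methanol and 1% formaldehyde, stained with 0.5% crystal violet and photographed. Percent inhibition expressed relative to control.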

A549 [7] = assay: Anticlonogenic activity against human A549 cells assessed as inhibition of clonogenic growth at 9 uM incubated for 2 days followed by replacement of growth media and measured after 8 days by crystal violet staining-based assay relative to control; type: functional; procedure, shortened: as §3

Row | SMILES | IC50 (NCI-H460) [µM] | IC50 (A549 [1]) [µM] | IC50 (NCI-H1650) [µM] | IC50 (NCI-H1975) [µM] | IC50 (L02) [µM] | log(RatioIC50) [2] | log(RatioIC50) [3] | log(RatioIC50) [4] | log(RatioIC50) [5] | inhibition at 3 µM (A549 [6]) [%] | inhibition at 9 µM (A549 [7]) [%]
1 | COc1cc(/C=C2\CNC/C(=C\c3cc(OC)c(OC)c(OC)c3)C2=O)cc(OC)c1OC | 1.5 | 1.2 | 4.2 | 4 | 7.6 | 0.7 | 0.8 | 0.26 | 0.28 | – | –
2 | COc1cc(/C=C2\CN(C(=O)C(C)C)C/C(=C\c3cc(OC)c(OC)c(OC)c3)C2=O)cc(OC)c1OC | 2 | 0.8 | 10.8 | 1.9 | 12.2 | 0.79 | 1.18 | 0.05 | 0.81 | – | –
3 | COc1cc(/C=C2\CN(C(=O)c3ccccc3F)C/C(=C\c3cc(OC)c(OC)c(OC)c3)C2=O)cc(OC)c1OC | 1.5 | 0.7 | 1.9 | 1.4 | 4.4 | 0.47 | 0.8 | 0.36 | 0.5 | – | –
4 | CCN1C/C(=C\c2ccc(OC)c(OC)c2)C(=O)/C(=C/c2ccc(OC)c(OC)c2)C1 | 3.6 | 3.6 | 12 | 8.5 | 9.8 | 0.43 | 0.43 | -0.09 | 0.06 | – | –
5 | COc1cc(/C=C2\CN(C(=O)CCC(=O)O)C/C(=C\c3cc(OC)c(OC)c(OC)c3)C2=O)cc(OC)c1OC | > 60 | 17.9 | > 60 | > 60 | > 60 | – | – | – | – | – | –
6 | CCN1C/C(=C\c2cc(OC)c(OC)c(OC)c2)C(=O)/C(=C/c2cc(OC)c(OC)c(OC)c2)C1 | 4.9 | 4.2 | 8.2 | 6.5 | 12.8 | 0.42 | 0.48 | 0.19 | 0.29 | – | –
7 | O=C1/C(=C/c2ccccc2F)CNC/C1=C\c1ccccc1F | 1.2 | 2.4 | 1.7 | 1.3 | 5.1 | 0.63 | 0.33 | 0.48 | 0.59 | – | –
8 | COc1ccc(/C=C2\CN(C)C/C(=C\c3ccc(OC)c(OC)c3)C2=O)cc1OC | 3.1 | 1.3 | 9 | 6.6 | 18.2 | 0.77 | 1.15 | 0.31 | 0.44 | – | –
9 | Cc1ccc2nc(NCCN)c3ncc(C)n3c2c1 [BMS-345541] | 2.8 | 8.6 | 9.3 | 8 | 15.3 | 0.74 | 0.25 | 0.22 | 0.28 | – | –
10 | COc1ccc(/C=C2\CNC/C(=C\c3ccc(OC)c(OC)c3)C2=O)cc1OC | 6.4 | 2.9 | 16.7 | 10.3 | 15.1 | 0.37 | 0.72 | -0.04 | 0.17 | – | –
11 | COc1cc(/C=C/C(=O)CC(=O)/C=C/c2ccc(O)c(OC)c2)ccc1O [CURCUMIN] | 8.5 | 6.8 | – | 1.4 | 7.2 | -0.07 | 0.02 | -0.45 | 0.71 | – | –
12 | CCCN1C/C(=C\c2ccc(OC)c(OC)c2)C(=O)/C(=C/c2ccc(OC)c(OC)c2)C1 | 4.1 | 4.2 | 16 | 11.2 | 21 | 0.71 | 0.7 | 0.12 | 0.27 | – | –
13 | O=c1[nH]cc(F)c(=O)[nH]1 [FLUOROURACIL] | – | – | – | – | – | – | – | – | – | 38 | 70
14 | CCC(=O)N1C/C(=C\c2cc(OC)c(OC)c(OC)c2)C(=O)/C(=C/c2cc(OC)c(OC)c(OC)c2)C1 | 2.7 | 0.8 | 4.4 | 1.7 | 4.2 | 0.19 | 0.72 | -0.02 | 0.39 | – | –
